Results taken from ChEMBL document CHEMBL1212693, “Dorsomorphin inhibits BMP signals required for embryogenesis and iron metabolism” (Nat Chem Biol, 2008).
Activity calls are given as the source filed them. The calls are words filed in the database; no cut-off is given here.

Tests used:
HepG2 = test: Inhibition of hepcidin mRNA expression in human HepG2 cells at 10 uM […] by qRT-PCR analysis relative to control; assay type: functional
Mus musculus [1] = species on record: Mus musculus; test: Inhibition of BMPR1-mediated Smad-5 phosphorylation in BMP6-stimulated mouse BMPR2 deficient PASMC at 4 uM treated 30 mins before BMP6 challenge measured after 30 mins by immunoblot analysis
Danio rerio [2] = species on record: Danio rerio; test: Inhibition of BMPR1 in zebrafish assessed as severity of embryonic axis dorsalization at 10 uM treated at 3 hrs post-fertilization measured at 48 hrs; design: scale not given: the % may be the effect or the level left
Danio rerio [3] = species on record: Danio rerio; test: Inhibition of BMPR1 in zebrafish assessed as penetrance of moderate embryonic axis dorsalization at 10 uM treated at 2 to 4 hrs post-fertilization measured at 48 hrs; design: scale not given: the % may be the effect or the level left
Procedure, shortened: (§1)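 Compound added at the stated times and concentrations. Gross morphology scored visually at up to 48 h.p.f. for dorsalization of the embryonic axis.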

Mus musculus [4] = species on record: Mus musculus; test: Inhibition of BMPR1-mediated Smad-8 phosphorylation in BMP4-stimulated mouse PASMC at 4 uM treated 30 mins before BMP4 challenge measured after 30 mins by immunoblot analysis
Procedure, shortened: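 Wild-type mouse PASMCs were kept in RPMI with 0.5% FCS for 24 h. They were preincubated with compound or vehicle for 30 min, then stimulated for 30 min with recombinant BMP2, BMP4, BMP6 or BMP7 at 10 ng ml−1. Lysates in SDS buffer were immunoblotted with anti-phospho-SMAD1/5/8. Total SMAD1 and α-tubulin served as loading controls, and bands were quantified by phosphorimager.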

Danio rerio [5] = species on record: Danio rerio; test: Inhibition of BMPR1 in zebrafish assessed as penetrance of mild embryonic axis dorsalization at 10 uM treated continuously from 10 hrs post-fertilization measured at 48 hrs; design: scale not given: the % may be the effect or the level left; procedure, shortened: as §1
Danio rerio [6] = test: Inhibition of iron-dextran conjugate-induced Smad-1 phosphorylation in zebrafish at 23 ug/g, iv after 1 hr relative to control; assay type: functional
Danio rerio [7] = species on record: Danio rerio; test: Inhibition of BMPR1 in zebrafish assessed as severity of embryonic axis dorsalization at 2 uM treated at 3 hrs post-fertilization measured at 48 hrs; design: scale not given: the % may be the effect or the level left
Danio rerio [8] = species on record: Danio rerio; test: Inhibition of BMPR1 in zebrafish assessed as penetrance of normal embryonic axis dorsalization at 1 uM treated at 3 hrs post-fertilization measured at 48 hrs; design: scale not given: the % may be the effect or the level left
Danio rerio [9] = species on record: Danio rerio; test: Inhibition of BMPR1 in zebrafish assessed as penetrance of normal embryonic axis dorsalization at 5 uM treated at 3 hrs post-fertilization measured at 48 hrs; design: scale not given: the % may be the effect or the level left

Structure (SMILES): c1cc(-c2cnn3cc(-c4ccc(OCCN5CCCCC5)cc4)cnc23)ccn1 [DORSOMORPHIN]
- fold change (FC) (HepG2): 50
- inhibition (Mus musculus [1]): Active
- Activity (Danio rerio [2]): 100%
- Activity (Danio rerio [3]): 90%
- inhibition (Mus musculus [4]): Active
- Activity (Danio rerio [5]): 0%
- fold change (FC) (Danio rerio [6]): 3
- Activity (Danio rerio [7]): 0%
- Activity (Danio rerio [8]): 100%
- Activity (Danio rerio [9]): 81%
